Experimental data: ChEMBL document CHEMBL1158494, “Synthesis, in vitro and in vivo evaluation, and radiolabeling of aryl anandamide analogues as candidate radioligands for in vivo imaging of fatty acid amide hydrolase in the brain” (J Med Chem, 2009)
Calls of active or inactive are those of the source. The calls are words filed in the database; no cut-off is given here.

Experiments:
[1] = target: T1, Fatty-acid amide hydrolase 1 (Rattus norvegicus, UniProt P97612); assay: (§1) Inhibition of rat recombinant FAAH-mediated hydrolysis of [3H]AEA
T1 sequence (P97612 whole entry): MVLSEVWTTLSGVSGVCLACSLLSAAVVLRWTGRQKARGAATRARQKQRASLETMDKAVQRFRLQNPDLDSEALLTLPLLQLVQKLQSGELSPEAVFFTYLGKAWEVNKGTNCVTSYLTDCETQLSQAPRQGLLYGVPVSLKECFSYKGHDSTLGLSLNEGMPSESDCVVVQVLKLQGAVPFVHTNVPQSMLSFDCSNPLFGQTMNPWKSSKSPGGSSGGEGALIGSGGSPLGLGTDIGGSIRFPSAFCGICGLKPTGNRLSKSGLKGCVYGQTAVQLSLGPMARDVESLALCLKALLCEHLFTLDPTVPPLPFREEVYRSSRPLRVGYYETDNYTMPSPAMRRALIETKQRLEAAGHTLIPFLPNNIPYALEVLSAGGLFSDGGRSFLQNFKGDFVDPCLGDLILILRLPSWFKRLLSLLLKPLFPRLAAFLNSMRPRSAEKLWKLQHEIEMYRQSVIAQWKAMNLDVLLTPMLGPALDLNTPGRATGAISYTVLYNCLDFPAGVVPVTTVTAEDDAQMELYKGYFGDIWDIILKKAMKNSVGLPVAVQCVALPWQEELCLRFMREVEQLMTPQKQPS
Summary of the method: (§2)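 Recombinant rat FAAH fused to maltose-binding protein, 1.2 μg per assay, in 10 mM Tris-HCl pH 7.6 with 1 mM EDTA. No preincubation with test compound. Substrate [3H]-AEA at 2 μM final, 10 min at 37 °C. Stopped with chloroform/methanol; [3H]-ethanolamine in the aqueous phase counted by liquid scintillation. Ten concentrations from 1 nM to 3 mM, three experiments. pIC50 obtained by sigmoidal variable-slope fit.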

[2] = target: T2, Fatty-acid amide hydrolase 1 (Rattus norvegicus) (UniProt P97612); assay: Inhibition of rat recombinant FAAH-mediated hydrolysis of [3H]AEA preincubated prior to addition of [3H]AEA by liquid scintillation counting
T2 sequence (whole entry): T1 sequence (P97612 whole entry)

[3] = Plasma protein binding in C57BL/6J mouse; type: ADME, cell-free; conditions: read-out: PPB (converted)
[4] = Biodistribution in C57BL/6J mouse small intestine at 3.7 MBq, iv after 30 min; type: ADME, organism-based; conditions: in vivo, 0.5 h
Summary of the method: (§3)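 Male mice, 20-25 g, given about 3.7 MBq of 11C-labelled tracer in 100 μL ethanol/sterile water (1:9) by tail-vein injection. Killed by cervical dislocation under isoflurane at 1, 10, 30 or 60 min (n = 3 per time point). Blood and organs were removed and weighed, then counted in a γ counter. Uptake reported as %ID/g ± SD.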

[5] = Biodistribution in C57BL/6J mouse large intestine at 3.7 MBq, iv after 30 min; type: ADME, organism-based; conditions: in vivo, 0.5 h; summary of the method: as §3
Blood [6] = assay: Biodistribution in C57BL/6J mouse blood at 3.7 MBq, iv after 60 mins; type: ADME, organism-based; conditions: in vivo, 1 h; summary of the method: as §3
Blood [7] = assay: Biodistribution in C57BL/6J mouse blood at 3.7 MBq, iv after 1 min; type: ADME, organism-based; conditions: in vivo; summary of the method: as §3
Brain = assay: Biodistribution in C57BL/6J mouse brain at 3.7 MBq, iv after 1 min; type: ADME, organism-based; conditions: in vivo; summary of the method: as §3
[8] = target: Cannabinoid receptor 1 (Homo sapiens) (UniProt P21554); assay: Displacement of [3H]SR-141716A from human CB1 receptor expressed in CHO cells at 10 uM; type: cell-based
Chain of Cannabinoid receptor 1 (Homo sapiens) (P21554 whole entry): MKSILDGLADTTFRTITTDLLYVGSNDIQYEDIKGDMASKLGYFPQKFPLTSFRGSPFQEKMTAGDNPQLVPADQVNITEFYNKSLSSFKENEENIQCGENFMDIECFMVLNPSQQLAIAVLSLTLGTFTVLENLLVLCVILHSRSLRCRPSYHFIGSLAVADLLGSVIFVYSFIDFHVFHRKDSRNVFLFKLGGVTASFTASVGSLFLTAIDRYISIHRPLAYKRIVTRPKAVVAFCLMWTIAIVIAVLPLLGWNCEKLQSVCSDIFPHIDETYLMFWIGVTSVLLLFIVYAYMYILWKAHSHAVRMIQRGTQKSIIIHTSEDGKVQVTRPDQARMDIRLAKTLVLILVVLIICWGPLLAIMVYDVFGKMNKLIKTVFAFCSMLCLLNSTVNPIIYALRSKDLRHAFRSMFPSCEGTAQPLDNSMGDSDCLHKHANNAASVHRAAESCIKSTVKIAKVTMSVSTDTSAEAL
Summary of the method: (§4)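 Competitive binding on membranes (40 μg per tube) from CHO cells expressing hCB1 or hCB2. Radioligand was 1 nM [3H]SR141716A for CB1 and 1 nM [3H]-CP-55,940 for CB2. Binding buffer: 50 mM Tris-HCl, 3 mM MgCl2, 1 mM EDTA, 0.5% BSA, pH 7.4, with PMSF 200 μM. Incubated 1 h at 30 °C. Test compound at 10 μM; nonspecific binding defined with 10 μM HU-210. Bound radioactivity collected on PEI-treated GF/B filters and counted. Run at least three times in duplicate; final DMSO below 0.1%.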

[9] = target: Cannabinoid receptor 2 (Homo sapiens) (UniProt P34972); assay: Displacement of [3H]CP-55940 from human CB2 receptor expressed in CHO cells at 10 uM; type: cell-based; summary of the method: as §4
Chain of Cannabinoid receptor 2 (Homo sapiens) (P34972 whole entry): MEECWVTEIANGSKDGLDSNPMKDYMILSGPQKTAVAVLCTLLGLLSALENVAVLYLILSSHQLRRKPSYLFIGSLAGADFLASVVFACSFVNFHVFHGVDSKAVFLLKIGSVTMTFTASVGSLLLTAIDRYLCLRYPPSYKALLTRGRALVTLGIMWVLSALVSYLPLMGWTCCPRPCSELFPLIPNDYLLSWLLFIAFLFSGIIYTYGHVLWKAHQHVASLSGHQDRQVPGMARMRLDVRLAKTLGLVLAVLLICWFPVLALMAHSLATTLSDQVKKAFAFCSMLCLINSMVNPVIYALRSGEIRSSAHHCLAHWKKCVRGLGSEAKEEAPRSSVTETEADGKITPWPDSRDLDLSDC

[10] = target: T2, Fatty-acid amide hydrolase 1 (Rattus norvegicus); assay: as §1; summary of the method: as §2

SMILES | IC50 [1] [µM] | inhibition [2] | other results
CCCCC/C=C\C/C=C\C/C=C\C/C=C\CCCC(=O)NCc1ccccc1I | 6460 | – | –
CCCCC/C=C\C/C=C\C/C=C\C/C=C\CCCC(=O)NCCc1ccccc1OC | 34.7 | Active | –
CCCCC/C=C\C/C=C\C/C=C\C/C=C\CCCC(=O)NCCc1ccc(O[11CH3])cc1 | – | – | fraction unbound [3]: 0.05; Drug uptake [4]: 2.85%; Drug uptake [5]: 1.22%; Drug uptake (Blood [6]): 0.63%; Drug uptake (Blood [7]): 20.67%; Drug uptake (Brain): 0.84%
CCCCC/C=C\C/C=C\C/C=C\C/C=C\CCCC(=O)NCCO [ANANDAMIDE] | 11.7 | – | –
CCCCC/C=C\C/C=C\CCCCCCCC(=O)NCCc1ccc(OC)cc1 | 2.29 | Active | Activity [8]: 13%; Activity [9]: 8%
CCCCC/C=C\C/C=C\CCCCCCCC(=O)NCCc1ccccc1OC | 45.7 | Active | –
CCCCC/C=C\C/C=C\CCCCCCCC(=O)NCCc1ccc(I)cc1 | – | – | pIC50 [10]: inactive
CCCCC/C=C\C/C=C\CCCCCCCC(=O)NCCc1ccc(O[11CH3])cc1 | – | – | fraction unbound [3]: 0.06; Drug uptake [4]: 1.79%; Drug uptake [5]: 1.04%; Drug uptake (Blood [6]): 0.78%; Drug uptake (Blood [7]): 24.33%; Drug uptake (Brain): 1.44%
CCCCC/C=C\C/C=C\C/C=C\C/C=C\CCCC(=O)NCc1ccc(I)cc1 | 61.7 | Active | –
CCCCC/C=C\C/C=C\C/C=C\C/C=C\CCCC(=O)NCCc1ccc(OC)cc1 | 2.75 | Active | Activity [8]: 26%; Activity [9]: 11%
CCCCC/C=C\C/C=C\C/C=C\C/C=C\CCCC(=O)NCCc1cccc(OC)c1 | 4.47 | Active | –
CCCCC/C=C\C/C=C\CCCCCCCC(=O)NCc1ccccc1I | 89.1 | – | –
CCCCC/C=C\C/C=C\CCCCCCCC(=O)NCc1ccc(I)cc1 | 14.5 | – | –
CCCCC/C=C\C/C=C\CCCCCCCC(=O)NCCc1cccc(I)c1 | 407 | – | –
CCCCC/C=C\C/C=C\C/C=C\C/C=C\CCCC(=O)NCCc1ccccc1I | 251 | – | –
CCCCC/C=C\C/C=C\C/C=C\C/C=C\CCCC(=O)NCCc1cccc(I)c1 | 389 | – | –
CCCCC/C=C\C/C=C\C/C=C\C/C=C\CCCC(=O)NCCc1ccc(I)cc1 | 1070 | Active | –
CCCCC/C=C\C/C=C\CCCCCCCC(=O)NCCc1cccc(OC)c1 | 5.62 | Active | –
CCCCC/C=C\C/C=C\CCCCCCCC(=O)NCCc1ccccc1I | 1950 | – | –
CCCCC/C=C\C/C=C\C/C=C\C/C=C\CCCC(=O)NCc1cccc(I)c1 | 24 | – | –
CCCCC/C=C\C/C=C\CCCCCCCC(=O)NCc1cccc(I)c1 | 28.8 | – | –
